We go through one compound from paper PMC6432629 (The Prostate, 2016).

Structures are written as SMILES. Numbered stars: 1 amine (or outer) side, 2 acyl side, 3 side chain; on linkers, the order of the positions; unused ones are H or OH. Square brackets hold non-standard residues; d marks the D form. Peptide text beside a SMILES is read from it. * marks the point of attachment. Emetine(N2') = CC[C@H]1CN2CCc3cc(OC)c(OC)cc3[C@@H]2C[C@@H]1C[C@@H]1c2cc(OC)c(OC)cc2CCN1*; PABC = O=C(OCc1ccc(N[*:1])cc1)[*:2]

In one data set the test system is PC3. Description: MTT cell proliferation. The conditions noted are these: 3-day exposure, media with 10% FBS.
The target in the next data set is T1, FAP (Homo sapiens, UniProt Q12884).
T1 sequence (Q12884 27-760 limits assumed): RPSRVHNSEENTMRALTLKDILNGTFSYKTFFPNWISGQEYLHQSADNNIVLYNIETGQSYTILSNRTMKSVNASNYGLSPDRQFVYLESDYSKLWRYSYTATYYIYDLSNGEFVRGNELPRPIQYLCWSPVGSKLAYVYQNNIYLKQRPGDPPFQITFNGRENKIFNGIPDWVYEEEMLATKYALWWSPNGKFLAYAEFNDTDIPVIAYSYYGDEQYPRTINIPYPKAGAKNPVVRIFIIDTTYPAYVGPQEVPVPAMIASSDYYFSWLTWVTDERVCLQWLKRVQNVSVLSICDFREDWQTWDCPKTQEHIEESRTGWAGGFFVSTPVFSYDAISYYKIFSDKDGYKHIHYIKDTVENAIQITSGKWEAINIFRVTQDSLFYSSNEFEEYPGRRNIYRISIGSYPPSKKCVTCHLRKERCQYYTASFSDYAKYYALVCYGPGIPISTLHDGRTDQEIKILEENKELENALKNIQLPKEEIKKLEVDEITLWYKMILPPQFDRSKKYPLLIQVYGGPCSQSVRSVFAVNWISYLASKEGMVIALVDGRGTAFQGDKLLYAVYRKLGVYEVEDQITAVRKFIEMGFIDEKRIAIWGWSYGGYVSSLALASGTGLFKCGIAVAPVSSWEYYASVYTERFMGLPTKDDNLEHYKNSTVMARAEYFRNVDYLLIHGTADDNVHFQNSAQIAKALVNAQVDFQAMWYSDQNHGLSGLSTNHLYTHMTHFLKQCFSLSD
The data set is described as follows: FAP-mediated hydrolysis of prodrugs ex vivo. In kind it is in vitro ADME. The conditions noted are these: purified FAP 300 nM, 37°C, up to 24 hr.

The test system of a further data set is FAP and DPPIV. Description: Tandem hydrolysis by mixture of purified FAP and DPPIV. The data set is classed as in vitro ADME. Conditions: FAP 300 nM + DPPIV 30 nM, 37°C, HPLC and MS. In a few lines: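 FAP expressed in Schneider S2 cells (induced with 500 μM CuSO4) and purified from supernatant on Ni-NTA; DPPIV is human recombinant from sf9 cells. Enzymes (FAP 300 nM, DPPIV 30 nM) in 100 mM Tris, 100 mM NaCl, pH 7.8. Substrate from 10 mM DMSO stock, 250 μM final, 2.5% DMSO. Shaken at 37°C for 24 hr; time-point aliquots quenched in cold acetonitrile, then HPLC and MS.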

A further data set relates to MCF-7. The data set is described as follows: MTT cell proliferation. Conditions: 3-day exposure, media with 10% FBS.
The test system of the next data set is LNCaP. The data set is described as follows: MTT cell proliferation. Conditions: 3-day exposure, media with 10% FBS.
A further data set concerns PrEC cells. Description: Cytotoxicity in normal prostatic epithelial cells in serum free media.
A further data set has as its system MDA-MB-231. Description: MTT cell proliferation. Conditions: 3-day exposure, media with 10% FBS. In kind it is cell-based, human.
Data set [1] is described as follows: Stability of prodrug 11 in human plasma. In kind it is in vitro ADME. The conditions noted are these: human plasma (EDTA), 400 μM, 37°C, 24 hr, methanol precipitation, HPLC and MS. The method, boiled down:
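Compound from 10 mM DMSO stock was added to EDTA-anticoagulated human plasma, with a PBS control at the same concentration. Incubated at 37°C for 24 hr. At time points, 100 μl aliquots received 200 μl cold methanol, sat on ice 10 min, and were centrifuged at 13,000 rpm for 6 min. Supernatant analysed by HPLC and mass spectrometry.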

`CC[C@H]1CN2CCc3cc(OC)c(OC)cc3[C@@H]2C[C@@H]1C[C@@H]1c2cc(OC)c(OC)cc2CCN1C(=O)OCc1ccc(NC(=O)[C@@H]2CCCN2C(=O)[C@H](C)NC(=O)[C@@H]2CCCN2C(=O)CNC(=O)[C@H](C)NC(=O)[C@@H]2CCCN2C(=O)CNC(=O)[C@H](CO)NC(=O)[C@H](C)NC(C)=O)cc1` [Compound 11] (Ac-ASGPAGPAP[PABC]-{Emetine(N2')}): the “cytotoxicity / IC50 compared with emetine, PC3 (in words)” value in the data set with PC3 was “identical to that for emetine”. Further, in the data set with FAP, the “cleavage by recombinant purified FAP (in words)” value is given as “progressively cleaved to the intermediate (precursor) 10”. In the data set on FAP and DPPIV (2 hr), the “% emetine formed from 11, 2 hr” value is listed as 22% and the “% precursor 10 formed from 11, 2 hr” value was 56%. In the data set with FAP and DPPIV (4 hr), the “% emetine formed from 11, 4 hr” value is listed as 36% and the “% precursor 10 formed from 11, 4 hr” value was found to be 58%. Also, the “% precursor 10 in solution, 24 hr” value with FAP and DPPIV (24 hr) is 25%. For the same compound, the “cytotoxicity / IC50 compared with emetine, MCF-7 (in words)” value in the data set with MCF-7 is “identical to that for emetine”. The “cytotoxicity / IC50 compared with emetine, LNCaP (in words)” value in the data set on LNCaP is on record as “identical to that for emetine”. For the same compound, the “cytotoxicity to PrEC at 100 nM and 1,000 nM (in words)” value in the data set with PrEC cells (3-day exposure, keratinocyte serum free media, no FAP or DPPIV) was “not cytotoxic”. Besides, the IC50 (usually the concentration that gives 50% inhibition) with PrEC cells (read-out: calculated IC50 in the PrEC cell lines, 3-day exposure, expanded dose range, serum free media, absence of FAP and DPPIV) is 7.73 µM. Moreover, in the data set on PrEC cells (serum free media, absence of FAP and DPPIV), the “fold less cytotoxic than emetine in PrEC” value was “more than 200 fold”. Moreover, the “IC50 compared with emetine, MDA-MB-231 (in words)” value in the data set with MDA-MB-231 is on record as “identical to that for emetine”. For the same compound, the “precursor 10 or emetine detected after incubation in human plasma” value in data set [1] was “No detectable amount”.
